# PMC7004521 (Cancer Science, 2019)
# “Also recorded” adds a separate entry of the source.
# Key:
# [1] = Dose-limiting toxicities, MTD and RP2D determination; format: in vivo, human
# [2] = test system: MET‐dysregulated advanced solid tumors; test: Best overall response according to investigator; format: in vivo, human
# Method in brief: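 Patients with MET-dysregulated advanced solid tumours took oral twice-daily doses in 28-day cycles: 100–600 mg capsules or 400 mg tablets in escalation, and 600 mg capsules or 400 mg tablets in expansion. Tumours were assessed by CT, or by contrast MRI for GBM or when CT was contraindicated. Response was judged by the investigator per RECIST v1.0 (the ORR endpoint is defined per v1.1), or MacDonald criteria for GBM.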
# Plasma pharmacokinetics = format: in vivo, human
# Method in brief: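 Capsules (100–600 mg bid) or tablets (400 mg bid) were given orally. In escalation, plasma was drawn pre-dose and at 0.5, 1, 2, 4, 6 and 8 h on cycle 1 days 1 and 15, plus pre-dose on C1D2, C1D16, C2D1 and C3D1. In expansion, non-NSCLC patients had the C1D15 profile plus pre-dose samples. Analysis was validated LC-MS/MS (LLOQ 1 ng/mL) with noncompartmental parameters.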
# p‐MET = p‐MET immunohistochemistry in paired tumor biopsies; format: in vivo, human; details: 450 mg bid capsule, cycle 1 day 15, one advanced CRC patient
# [3] = End of treatment / discontinuation reasons; format: in vivo, human; details: dose‐expansion part, six of 38 patients
# MET‐dependent tumors = details: tolerable doses; animal models incl. NSCLC, HCC, GBM; cited from earlier work
# advanced solid tumors = details: Japanese patients with advanced solid tumors; cited from earlier work
# MET = details: cellular assays; cited from earlier work
# other kinases = details: large panels of biochemical and binding assays; cited from earlier work
# [4] = dose‐expansion cohorts, N = 18 evaluable
# [5] = escalation 400 mg bid tablet n=5
# [6] = expansion RP2D gastric cancer n=9
# [7] = expansion RP2D other indications n=18
smiles,measurement,setting,value
CNC(=O)c1ccc(-c2cnc3ncc(Cc4ccc5ncccc5c4)n3n2)cc1F [capmatinib],posterior probability of excessive toxicity (BLRM),"[1]; 600 mg bid dose level, dose‐escalation phase",20.1%
same,MTD,[1]; up to 600 mg bid capsules,not reached
same,Best overall response: Complete response,[2]; all escalations N=38,0 n (%)
same,Best overall response: Partial response,[2]; all escalations N=38,0 n (%)
same,Best overall response: Progressive disease,[2]; all escalations N=38,25 (66) n (%)
same,Best overall response: Unknown,[2]; all escalations N=38,3 (5) n (%)
same,Best overall response: Complete response,[2]; all expansions RP2D N=38,0 n (%)
same,Best overall response: Partial response,[2]; all expansions RP2D N=38,0 n (%)
same,tumor shrinkage,"[2]; dose escalation, 450 mg bid capsule, colon cancer and HCC",tumor shrinkage was observed in two patients; also recorded: tumor shrinkage was observed for two patients
same,patients with best percentage change from baseline in sum of tumor diameters <0,[2]; [4],7 n
same,patients with best percentage change from baseline in sum of tumor diameters >0,[2]; [4],11 n
same,Best overall response: Complete response,[2]; escalation 100 mg bid n=4,0 n (%)
same,Best overall response: Partial response,[2]; escalation 100 mg bid n=4,0 n (%)
same,Best overall response: Progressive disease,[2]; escalation 100 mg bid n=4,2 (50) n (%)
same,Best overall response: Stable disease,[2]; escalation 100 mg bid n=4,2 (50) n (%)
same,Best overall response: Unknown,[2]; escalation 100 mg bid n=4,0 n (%)
same,Best overall response: Complete response,[2]; escalation 200 mg bid n=5,0 n (%)
same,Best overall response: Partial response,[2]; escalation 200 mg bid n=5,0 n (%)
same,Best overall response: Progressive disease,[2]; escalation 200 mg bid n=5,4 (80) n (%)
same,Best overall response: Stable disease,[2]; escalation 200 mg bid n=5,1 (20) n (%)
same,Best overall response: Unknown,[2]; escalation 200 mg bid n=5,0 n (%)
same,Best overall response: Complete response,[2]; escalation 250 mg bid n=4,0 n (%)
same,Best overall response: Partial response,[2]; escalation 250 mg bid n=4,0 n (%)
same,Best overall response: Stable disease,[2]; escalation 250 mg bid n=4,1 (25) n (%)
same,Best overall response: Unknown,[2]; escalation 250 mg bid n=4,1 (25) n (%)
same,Best overall response: Complete response,[2]; escalation 350 mg bid n=3,0 n (%)
same,Best overall response: Partial response,[2]; escalation 350 mg bid n=3,0 n (%)
same,Best overall response: Progressive disease,[2]; escalation 350 mg bid n=3,2 (67) n (%)
same,Best overall response: Stable disease,[2]; escalation 350 mg bid n=3,1 (33) n (%)
same,Best overall response: Unknown,[2]; escalation 350 mg bid n=3,0 n (%)
same,Best overall response: Complete response,[2]; [5],0 n (%)
same,Best overall response: Partial response,[2]; [5],0 n (%)
same,Best overall response: Progressive disease,[2]; [5],3 (60) n (%)
same,Best overall response: Stable disease,[2]; [5],2 (40) n (%)
same,Best overall response: Unknown,[2]; [5],0 n (%)
same,Best overall response: Complete response,[2]; escalation 450 mg bid n=9,0 n (%)
same,Best overall response: Partial response,[2]; escalation 450 mg bid n=9,0 n (%)
same,Best overall response: Progressive disease,[2]; escalation 450 mg bid n=9,6 (67) n (%)
same,Best overall response: Stable disease,[2]; escalation 450 mg bid n=9,2 (22) n (%)
same,Best overall response: Unknown,[2]; escalation 450 mg bid n=9,1 (11) n (%)
same,Best overall response: Complete response,[2]; escalation 600 mg bid n=8,0 n (%)
same,Best overall response: Partial response,[2]; escalation 600 mg bid n=8,0 n (%)
same,Best overall response: Progressive disease,[2]; escalation 600 mg bid n=8,6 (75) n (%)
same,Best overall response: Stable disease,[2]; escalation 600 mg bid n=8,1 (13) n (%)
same,Best overall response: Unknown,[2]; escalation 600 mg bid n=8,1 (13) n (%)
same,Best overall response: Complete response,[2]; expansion RP2D HCC n=11,0 n (%)
same,Best overall response: Partial response,[2]; expansion RP2D HCC n=11,0 n (%)
same,Best overall response: Progressive disease,[2]; expansion RP2D HCC n=11,1 (9.1) n (%)
same,Best overall response: Stable disease,[2]; expansion RP2D HCC n=11,5 (46) n (%)
same,Best overall response: Unknown,[2]; expansion RP2D HCC n=11,5 (46) n (%)
same,Best overall response: Complete response,[2]; [6],0 n (%)
same,Best overall response: Partial response,[2]; [6],0 n (%)
same,Best overall response: Progressive disease,[2]; [6],3 (33) n (%)
same,Best overall response: Stable disease,[2]; [6],2 (22) n (%)
same,Best overall response: Unknown,[2]; [6],4 (44) n (%)
same,Best overall response: Complete response,[2]; [7],0 n (%)
same,Best overall response: Partial response,[2]; [7],0 n (%)
same,Best overall response: Progressive disease,[2]; [7],9 (50) n (%)
same,Best overall response: Stable disease,[2]; [7],5 (28) n (%)
same,Best overall response: Unknown,[2]; [7],4 (22) n (%)
same,stable disease,"[2]; expansion, other advanced solid tumor types, five of 18 patients",28%
same,tumor reduction in patients with GCN ≥6,"[2]; expansion, two other solid tumor patients",substantial tumor reduction
same,drug accumulation following multiple doses,Plasma pharmacokinetics; 400 mg bid tablets,Limited drug accumulation
same,"Racc (accumulation ratio), Mean (SD)","Plasma pharmacokinetics; Cycle 1 Day 15, 100 mg bid n=3",1.54 (0.786)
same,"Racc (accumulation ratio), Mean (SD)","Plasma pharmacokinetics; Cycle 1 Day 15, 200 mg bid n=5",1.36 (0.869)
same,"Racc (accumulation ratio), Mean (SD)","Plasma pharmacokinetics; Cycle 1 Day 15, 250 mg bid n=3",1.08 (0.443)
same,"Racc (accumulation ratio), Mean (SD)","Plasma pharmacokinetics; Cycle 1 Day 15, 350 mg bid n=3",1.38 (0.614)
same,"Racc (accumulation ratio), Mean (SD)","Plasma pharmacokinetics; Cycle 1 Day 15, 400 mg bid tablet n=5",1.09 (0.408)
same,"Racc (accumulation ratio), Mean (SD)","Plasma pharmacokinetics; Cycle 1 Day 15, 450 mg bid n=5",2.36 (1.75)
same,"Racc (accumulation ratio), Mean (SD)","Plasma pharmacokinetics; Cycle 1 Day 15, 600 mg bid n=15",2.07 (0.848)
same,drug accumulation ratio following multiple doses,Plasma pharmacokinetics; capsules,one‐ to twofold
same,drug accumulation following multiple doses,Plasma pharmacokinetics; capsules 450 and 600 mg bid,ca. twofold
same,dose proportionality of steady‐state AUCtau and Cmax,"Plasma pharmacokinetics; capsules, 100 to 600 mg bid",generally dose proportional
same,"mean exposure, tablet 400 mg bid versus capsules 600 mg bid",Plasma pharmacokinetics; steady state,comparable mean exposure
same,"Cmax, Mean (SD)","Plasma pharmacokinetics; steady state, Cycle 1 Day 15, 200 mg bid n=5",2500 (856) ng/mL
same,"Tmax, Median","Plasma pharmacokinetics; steady state, Cycle 1 Day 15, 250 mg bid n=3",1.00 h
same,"Tmax, Median","Plasma pharmacokinetics; steady state, Cycle 1 Day 15, 400 mg bid tablet n=8",2.02 h
same,p‐MET H‐score (IHC) on treatment,p‐MET,2
same,patients discontinued as a result of AE,[3],16%
same,effect on MET‐dependent tumors,MET‐dependent tumors,regression of MET‐dependent tumors
same,best overall response stable disease,advanced solid tumors,18.2%
same,IC50,MET,~1 nM
same,selectivity versus other kinases,other kinases,highly selective versus other kinases
